PLC-beta3 inh = inhibitors of human phospholipase C beta3; hit rate 0.18% among 370,000; AID 720704; inhibition, % at 12.2 µM; Purified PLC-beta3, fluorogenic substrate, fluorescence; Q01970; in the data active means inhibition above about 11%;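 further: 0% = median of compound wells on plate and 100% = full blocker control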
ASAP1 GAP inh = ASAP1 ArfGAP inhibition | Q9ULH1 | ASAP1-stimulated ARF1 GTP hydrolysis, GDP FP detection | inhibition, % at 16.5 µM | hit rate 0.19% among 360,000 | AID 624377; in the data active means inhibition above about 25%;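 further: 0% = vehicle with enzyme and substrate and 100% = no enzyme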
Target sequence (Q9ULH1 325-724 limits assumed): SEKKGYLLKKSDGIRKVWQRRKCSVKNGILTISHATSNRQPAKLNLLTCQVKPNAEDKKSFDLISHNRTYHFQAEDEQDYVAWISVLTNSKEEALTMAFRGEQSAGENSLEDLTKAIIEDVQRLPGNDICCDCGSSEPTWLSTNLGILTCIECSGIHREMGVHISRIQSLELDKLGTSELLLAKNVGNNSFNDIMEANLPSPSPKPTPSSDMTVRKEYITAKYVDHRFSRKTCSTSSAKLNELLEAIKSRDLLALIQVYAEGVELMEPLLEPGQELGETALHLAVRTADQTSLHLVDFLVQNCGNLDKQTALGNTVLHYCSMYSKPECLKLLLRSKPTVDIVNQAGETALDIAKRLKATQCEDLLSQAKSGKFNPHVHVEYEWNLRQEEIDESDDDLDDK
ARFGAP1 inhibitor = rat ARFGAP1 inhibition; Arfgap1-stimulated ARF1 GTP hydrolysis, GDP FP detection; inhibition, % at 16.5 µM; Q62848; hit rate 0.26% among 360,000;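 active means inhibition above a per-plate limit, mean inhibition of low control wells plus 3 SD, cut at about 25% in these data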;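 further: 0% = DMSO wells with enzyme and 100% = wells lacking Arfgap1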
Target sequence (Q62848 1-136 limits assumed): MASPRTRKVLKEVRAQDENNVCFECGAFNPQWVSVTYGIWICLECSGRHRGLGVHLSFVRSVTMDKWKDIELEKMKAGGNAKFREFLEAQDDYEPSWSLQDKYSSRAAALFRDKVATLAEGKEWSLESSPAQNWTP
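Material: rat Arfgap1 GAP domain (His6, aa 1-136), purified enzyme. Also added: human ARF1(Δ1-17)-GTP substrate. Compound dosing: 16.5 µM single point, 1.26% DMSO. Timing: enzyme reaction 120 min at 25 °C after 20 min preincubation. Signal: GDP detection by fluorescence polarization. Read-out basis: percent inhibition of GAP-stimulated GDP formation, scaled between DMSO and no-Arfgap1 medians.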
PLC-gamma1 inh = blocks human PLC-gamma1 enzyme activity | AID 720700 | purified PLC-gamma1, fluorogenic substrate, fluorescence | hit rate 0.84% among 370,000 | inhibition, % at 12.2 µM
sPLA2-III inh = Inhibits HGIII-sPLA2 liposome hydrolysis, primary screen; Q9NZ20; QFRET BODIPY PC-A2 liposome hydrolysis, fluorescence; inhibition, % at 12.2 µM; hit rate 0.56% among 370,000; AID 743126;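 active means inhibition above mean plus 3 SD of compounds lying within the high and low control bounds, cut at about 19% in these data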;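 further: 0% = median of test compound wells and 100% = no enzyme DMSO wells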
PLCgamma1 ctr = inhibits human PLC-gamma1 in PLC-beta3 counter-screen; shares compounds with PLC-gamma1 inh; purified PLC-gamma1, fluorogenic substrate, fluorescence; inhibition, % at 12.3 µM; hit rate 3.1% among 3,300
PLCbeta3 conf = human PLC-beta3 inhibition, confirmation | inhibition, % at 12.3 µM | purified PLC-beta3, fluorogenic substrate fluorescence | AID 743261 | shares compounds with PLC-gamma1 inh | hit rate 1% among 3,300; in the data active means inhibition above about 11%
* hit, by the source's call; / = no result shown; ! = a repeat was not active. In the library only some 1.9% were active in any assay of this set; here they are far more common. Unless noted, no stated cut-off is given here; in the data, active means inhibition above about 9.5%; inactive means the rest.

SMILES | PLC-beta3 inh | ASAP1 GAP inh | ARFGAP1 inhibitor | PLC-gamma1 inh | sPLA2-III inh | PLCgamma1 ctr | PLCbeta3 conf
CCOC(=O)CC1(CCc2ccccc2)Oc2ccccc2N1S(=O)(=O)c1ccc(C)cc1 (stereo not given) | 5.2 | 0.1 | 0.8 | 11.9* | 9.5 | -1.8 | -0.1
O=C(O)c1cccc2c1C(=O)c1ccccc1-2 | -7.1 | 0.9 | 4.1 | -1.5 | -1.7 | / | /
CCCn1c(N2CCC(Cc3ccccc3)CC2)nc2c1c(=O)[nH]c(=O)n2C | 3.7 | 1.7 | 1.3 | 11.6* | 3.7 | -0.5 | -1.9
CCOC(=O)[C@@]12CCCC3=C1N(CCC3)C(=O)[C@H]2CC(=O)NCc1cccs1 | 0.8 | / | / | 0.6 | 0.4 | / | /
Cc1onc(-c2ccc(Cl)cc2)c1-c1ccn(S(=O)(=O)c2cccc(Cl)c2)n1 | -1.6 | / | / | 9.8* | 11.0 | 1.3 | -6.5
CNc1ccccc1/C(O)=C(\C#N)C(=O)NCc1cccc2ccccc12 | -6.5 | / | / | -4.9 | 5.5 | / | /
C=CCN1C(=O)[C@H](CC(=O)NCC23CC4CC(CC(C4)C2)C3)[C@@]2(C(=O)OCC)CCCC=C12 | -0.4 | / | / | 2.1 | 7.7 | / | /
O=C(NCc1ccccc1)[C@@H]1CCCN1C(=O)[C@H]1CCCN1C(=O)c1ccccc1F | 4.1 | 5.7 | -7.1 | -0.9 | 3.1 | / | /
CC1CCc2cc(F)ccc2N1C(=O)CSc1nnc2c3ccccc3n(C)c2n1 (stereo not given) | 2.0 | 4.6 | 14.5 | 9.7* | 6.6 | -10.3 | -2.6
O=C(CCc1n[nH]c(=O)[nH]c1=O)N1CCOCC1 | 11.1* | 1.3 | -1.1 | 5.9 | 6.3 | -7.7 | -0.6
O=C(NC1CCCC1)C(c1ccccc1)N(C(=O)c1csnn1)c1ccccc1F (stereo not given) | 5.6 | 3.2 | 6.2 | 9.9* | 0.8 | 2.1 | -3.4
CCCCCSc1nc(C)c(CC(=O)O)c(=O)[nH]1 | 3.2 | -8.2 | 1.7 | 3.4 | 6.5 | / | /
O=C(Nc1ccc(S(=O)(=O)Nc2ncccn2)cc1)c1ccc(Br)s1 | -4.5 | 11.0 | 6.9 | 10.7* | 1.2 | -5.0 | -1.4
Cc1cccc(OCC(O)Cn2c(=N)n(Cc3ccccc3)c3ccccc32)c1 (stereo not given) | 0.9 | 6.5 | 8.0 | 11.6* | 9.3 | 0.3 | -6.2
CCCCN1C(=O)N2Cc3ccc(C)cc3C2CS1(=O)=O (stereo not given) | 1.0 | / | / | -1.7 | 2.7 | / | /
CCOc1ccc(C(=O)N(CN2CCCC2=O)c2ccccc2)cc1 | 1.8 | -3.1 | -4.2 | 9.9* | -5.1 | -0.8 | -0.7
N#CCC[C@@H]1CC[C@]2(CCCN(C(=O)c3ccccc3)C2)O1 | -3.4 | / | / | 2.0 | 16.1 | / | /
CCOc1ccc(-n2c(SCC(=O)Nc3ccc(S(=O)(=O)Nc4nccs4)cc3)nnc2-c2ccco2)cc1 | -1.3 | / | / | 0.8 | -37.8 | / | /
O=C(Oc1ccc(/C=N/NC(=O)c2ccccc2O)cc1)c1ccccc1 | -19.3 | -2.0 | -12.1 | -15.9 | -5.1 | / | /
Cc1ccc(SCC(=O)NCC2CCCO2)cc1 (stereo not given) | 2.9 | 10.3 | -3.5 | 11.2* | 9.0 | -2.8 | -1.0
COc1cc(/C=N/NC(=O)[C@H](Cc2c[nH]c3ccccc23)NC(=O)OCC(C)C)cc([N+](=O)[O-])c1O | 7.8 | -2.3 | -15.9 | 13.6* | -44.3 | 2.1 | 2.1
O=C(NCC(=O)N(c1cccnc1)C(C(=O)NC1CCCCC1)c1cccnc1)c1ccco1 (stereo not given) | -2.3 | 3.2 | 6.1 | -2.2 | -0.3 | / | /
CCOC(=O)[C@H]1[C@H]2COc3ccccc3[C@@H]2N2C(=O)CNC(=O)[C@@]12C | 12.7* | 20.5 | -9.0 | 7.0 | 13.5 | -9.0 | -2.2
CCCCNC(=S)NNC(=O)c1csc(CC)c1 | 13.8* | 1.2 | 1.7 | -1.5 | 7.8 | -6.7 | 12.6*
CN(CCOC(=O)CCCc1ccccc1)C1CN(Cc2cn(Cc3ccccc3F)nn2)S(=O)(=O)C1 (stereo not given) | -1.1 | / | / | 2.1 | -8.7 | / | /
SMILES | PLC-beta3 inh | ASAP1 GAP inh | ARFGAP1 inhibitor | PLC-gamma1 inh | sPLA2-III inh | PLCgamma1 ctr | PLCbeta3 conf
O=C(COc1ccc(F)cc1)c1ccc2c(c1)CCCC2 | 7.1 | 5.6 | -6.9 | 9.5* | -5.9 | -3.6 | -1.6
C[C@H]1[C@H](NC(=O)c2cccc(Cl)c2)CC[C@@]23CCCN2C(=O)CCC[C@@H]13 | 5.2 | / | / | 0.2 | 2.3 | / | /
CCCCCCCCN1C(=O)[C@@H](CC(=O)NCc2ccc(C)o2)C[C@@]2(C(=O)OC)C1=C[C@H](COCc1ccccc1)O[C@@H]2C | -1.1 | / | / | -2.6 | -14.5 | / | /
CCOC(=O)CCCNC(=O)OC1CC2CC1[C@H]1CCCCN1[C@H]2Cc1ccccc1 (stereo not given in full) | -2.5 | / | / | 4.3 | -7.5 | / | /
Cc1cccc(N(CC(=O)NC2CC3CCC2C3)S(=O)(=O)c2ccccc2)c1 (stereo not given) | -0.9 | 4.5 | 3.4 | 3.6 | 6.4 | / | /
CC(C)C[C@H](NC(=O)c1ccc(OC2CCN(C(=O)C3CC3)CC2)cc1)C(N)=O | -3.9 | -17.6 | 4.5 | 9.7* | 7.3 | -2.1 | -4.7
COc1ccc(-c2cn[nH]c2N)cc1 | 3.6 | 7.1 | 10.8 | 11.5* | 14.2 | -7.8 | -2.5
Cc1nnc2sc(SCC(=O)N3CCCCC3)nn2c1=O | -3.2 | 2.2 | -3.3 | 11.7* | -0.6 | -6.9 | -0.9
COc1ccc(N2CCN(C(=O)CCc3ccc(S(=O)(=O)NCC(C)C)cc3)CC2)cc1 | 1.6 | 6.9 | -3.6 | 9.6* | 0.1 | -0.4 | 0.3
NS(=O)(=O)c1cccc(NC(=O)c2cc3ccccc3o2)c1 | -3.6 | 5.0 | 15.4 | 11.5* | 1.6 | -4.0 | -1.7
Oc1ccc(C[C@H]2CNCCN2CCC23CC4CC(CC(C4)C2)C3)cc1 | 11.1* | 6.4 | 5.8 | 9.8* | 1.2 | -5.8 | -1.5
CCN(C[C@H]1[C@@H](c2ccc(C3=CCCC3)cc2)[C@H](CO)N1Cc1ccccn1)S(=O)(=O)c1ccccc1[N+](=O)[O-] | -12.2 | / | / | -4.9 | -6.9 | / | /
C[C@@H]1C[C@H]2[C@@H](Cc3ccccc3)C(=O)N3[C@H](c4ccccc4)[C@H](C)C[C@H]3[C@@H](Cc3ccccc3)C(=O)N2[C@@H]1c1ccccc1 | -0.7 | / | / | 0.1 | 1.9 | / | /
CC(NC(=O)c1ccc(F)cc1)c1ccc2c(c1)CCCC2 (stereo not given) | 13.6* | 1.8 | -3.5 | 13.1* | -6.4 | 2.9 | 0.1
CC1=C(C(=O)Nc2ccccn2)C(c2ccc(Br)cc2)NC(=S)N1 (stereo not given) | 5.1 | -0.5 | 9.7 | 14.9* | 12.9 | -2.1 | -2.1
c1coc(-c2nnc3n2N=C(c2ccc4ccccc4c2)CS3)c1 | -0.3 | / | / | -1.4 | -12.4 | / | /
Cc1cccc(Nc2nnc(SCc3cn4ccsc4n3)s2)c1 | 0.6 | 6.0 | 18.2 | 10.2* | -4.9 | 0.9 | -1.4
COc1ccc(-c2cc(C(=O)NN=Cc3ccc(C)s3)[nH]n2)cc1 | -0.4 | / | / | 4.8 | -1.9 | / | /
